Consider 21 compounds from ChEMBL document CHEMBL1154253, “Synthesis and serotonin transporter activity of sulphur-substituted alpha-alkyl phenethylamines as a new class of anticancer agents” (Eur J Med Chem, 2009).

One assay concerns HEK293. Kind of assay: Cytotoxicity against human HEK293 cells after 48 hrs by neutral red assay. As to conditions: HEK293, 48 h. Format: cell-based. The method in brief:
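Neutral Red uptake: 5 × 10⁴ cells/well grown 24–36 h to sub-confluence, then treated 48 h. Cells incubated 3 ± 1 h with NR dye, washed and solubilised in 50% ethanol–1% acetic acid, and absorbance read at 540 nm (690 nm background). Viability given as % of vehicle-treated cells. pEC50 obtained by sigmoidal regression (Hill slope 1) using 4 concentrations in triplicate on two independent days. SERT-line values compared with parental HEK293 by two-way ANOVA with Bonferroni test. Sodium azide 30 mM and Triton-X 2% as positive controls.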

Assay [1] has as its target T1, Sodium-dependent serotonin transporter (Rattus norvegicus, UniProt P31652). Put plainly: Inhibition of [3H]5-HT reuptake at rat SERT expressed in HEK293 cells after 2 mins by liquid scintillation counting. Format: cell-based.
In a further assay the test system is SH-SY5Y. Put plainly: Cytotoxicity against human SH-SY5Y cells after 48 hrs by neutral red assay. Format: functional, cell-based.
The target in assay [2] is T1, Sodium-dependent serotonin transporter. Kind of assay: Inhibition of [3H]5-HT uptake at SERT in rat brain synaptosome. Format: tissue-based.
For assay [3], the target named is Sodium-dependent noradrenaline transporter (Homo sapiens, UniProt P23975). Kind of assay: Inhibition of human noradrenaline transporter.
For assay [4], the target named is Sodium-dependent dopamine transporter (Homo sapiens, UniProt Q01959). Put plainly: Inhibition of human dopamine transporter.
The target of assay [5] is Sodium-dependent serotonin transporter (Rattus norvegicus) (UniProt P31652). Kind of assay: Inhibition of [3H]5-HT reuptake at rat SERT expressed in HEK293 cells assessed as serotonin reuptake at 10 uM after 2 mins by liquid scintillation counting. The format is cell-based. The arrangement: scale not given: the % may be the effect or the level left. The method in brief: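 HEK293 TREx cells stably carrying rat SERT-FLAG were plated on poly-L-lysine, and expression was induced with tetracycline for 24 h. Cells were washed in TB buffer (10 mM HEPES, 150 mM NaCl, 2 mM KCl, 1 mM CaCl₂, 1 mM MgCl₂) and preincubated with compound for 5 min at 37 °C. [³H]5-HT (~1 Ci/mmol) uptake then ran 2 min at room temperature. Uptake was stopped with cold paroxetine-containing buffer, and cells were lysed in 2% SDS and counted by scintillation. Paroxetine-defined non-specific uptake was subtracted, and untreated cells were set as 100% reuptake.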

Assay [6] has the same target. Kind of assay: Inhibition of [3H]5-HT reuptake at rat SERT expressed in HEK293 cells assessed as serotonin reuptake at […] after 2 mins by liquid scintillation counting. Format: cell-based. The arrangement: scale not given: the % may be the effect or the level left.
For assay [7] the target is unchanged. Kind of assay: Inhibition of [3H]5-HT reuptake at rat SERT expressed in HEK293 cells assessed as serotonin reuptake at 100 uM after 2 mins by liquid scintillation counting. The format is cell-based. Also noted: scale not given: the % may be the effect or the level left.
Assay [8] has as its target Sodium-dependent serotonin transporter (Homo sapiens, UniProt P31645). Kind of assay: Inhibition of [3H]5-HT uptake at SERT.
Assay [9] deals with Sodium-dependent serotonin transporter (Rattus norvegicus) (UniProt P31652). Put plainly: Inhibition of [3H]5-HT reuptake at rat SERT expressed in HEK293 cells at 1 uM after 2 mins by liquid scintillation counting. The format is cell-based.

As usually defined, the IC50 is the concentration at which inhibition is half-maximal. For orientation: inhibition means the percentage by which the read-out fell short of the control.

Chain of Sodium-dependent serotonin transporter (Rattus norvegicus) (P31652 whole entry): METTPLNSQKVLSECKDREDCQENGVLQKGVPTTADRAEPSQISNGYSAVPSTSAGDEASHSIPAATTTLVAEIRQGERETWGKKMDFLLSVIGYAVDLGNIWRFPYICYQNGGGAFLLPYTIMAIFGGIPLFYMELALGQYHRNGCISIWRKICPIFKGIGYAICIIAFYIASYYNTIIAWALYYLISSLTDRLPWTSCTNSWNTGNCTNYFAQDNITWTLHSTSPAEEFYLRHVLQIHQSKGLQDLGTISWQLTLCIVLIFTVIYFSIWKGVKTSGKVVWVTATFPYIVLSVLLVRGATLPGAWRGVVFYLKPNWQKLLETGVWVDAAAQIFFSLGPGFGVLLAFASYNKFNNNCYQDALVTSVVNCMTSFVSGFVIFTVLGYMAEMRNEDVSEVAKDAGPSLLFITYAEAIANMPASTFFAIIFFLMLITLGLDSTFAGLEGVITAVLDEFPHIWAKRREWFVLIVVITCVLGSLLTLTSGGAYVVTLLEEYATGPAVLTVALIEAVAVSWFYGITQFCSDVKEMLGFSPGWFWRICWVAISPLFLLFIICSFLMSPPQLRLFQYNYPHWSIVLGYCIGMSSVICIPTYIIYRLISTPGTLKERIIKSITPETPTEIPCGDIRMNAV
T1 sequence (P31652 whole entry): as above
Chain of Sodium-dependent dopamine transporter (Q01959 whole entry): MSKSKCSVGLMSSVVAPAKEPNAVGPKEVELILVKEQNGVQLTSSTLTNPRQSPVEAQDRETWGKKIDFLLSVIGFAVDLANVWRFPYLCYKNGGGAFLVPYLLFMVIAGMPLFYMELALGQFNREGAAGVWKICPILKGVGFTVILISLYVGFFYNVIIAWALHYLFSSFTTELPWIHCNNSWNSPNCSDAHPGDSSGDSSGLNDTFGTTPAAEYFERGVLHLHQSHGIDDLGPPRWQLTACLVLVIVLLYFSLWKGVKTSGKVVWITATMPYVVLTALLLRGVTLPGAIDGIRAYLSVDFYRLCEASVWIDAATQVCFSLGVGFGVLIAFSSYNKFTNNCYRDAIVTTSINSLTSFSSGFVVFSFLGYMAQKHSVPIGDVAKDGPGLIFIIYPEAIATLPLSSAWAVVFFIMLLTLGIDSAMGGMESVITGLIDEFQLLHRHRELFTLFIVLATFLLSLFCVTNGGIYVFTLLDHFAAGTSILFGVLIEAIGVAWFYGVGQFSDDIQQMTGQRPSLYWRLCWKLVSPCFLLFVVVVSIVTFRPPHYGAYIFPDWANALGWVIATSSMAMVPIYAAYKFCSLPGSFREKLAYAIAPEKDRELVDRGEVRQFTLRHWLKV
Chain of Sodium-dependent noradrenaline transporter (P23975 whole entry): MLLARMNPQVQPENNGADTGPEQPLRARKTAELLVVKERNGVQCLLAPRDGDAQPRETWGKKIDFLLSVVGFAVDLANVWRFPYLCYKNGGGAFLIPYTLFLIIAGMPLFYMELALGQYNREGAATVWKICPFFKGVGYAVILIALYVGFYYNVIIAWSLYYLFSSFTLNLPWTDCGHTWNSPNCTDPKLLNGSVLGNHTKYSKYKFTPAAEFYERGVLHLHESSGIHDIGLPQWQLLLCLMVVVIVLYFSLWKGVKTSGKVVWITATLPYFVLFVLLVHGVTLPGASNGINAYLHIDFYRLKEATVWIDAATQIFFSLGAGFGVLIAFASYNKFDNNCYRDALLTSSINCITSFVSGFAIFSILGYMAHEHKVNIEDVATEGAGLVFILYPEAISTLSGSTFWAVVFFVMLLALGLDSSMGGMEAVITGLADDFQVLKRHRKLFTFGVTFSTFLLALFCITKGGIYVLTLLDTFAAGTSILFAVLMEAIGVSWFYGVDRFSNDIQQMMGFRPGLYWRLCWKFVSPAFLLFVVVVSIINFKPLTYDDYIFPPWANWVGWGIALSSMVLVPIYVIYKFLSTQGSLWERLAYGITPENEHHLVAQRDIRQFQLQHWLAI
Chain of Sodium-dependent serotonin transporter (Homo sapiens, UniProt P31645) (P31645 whole entry): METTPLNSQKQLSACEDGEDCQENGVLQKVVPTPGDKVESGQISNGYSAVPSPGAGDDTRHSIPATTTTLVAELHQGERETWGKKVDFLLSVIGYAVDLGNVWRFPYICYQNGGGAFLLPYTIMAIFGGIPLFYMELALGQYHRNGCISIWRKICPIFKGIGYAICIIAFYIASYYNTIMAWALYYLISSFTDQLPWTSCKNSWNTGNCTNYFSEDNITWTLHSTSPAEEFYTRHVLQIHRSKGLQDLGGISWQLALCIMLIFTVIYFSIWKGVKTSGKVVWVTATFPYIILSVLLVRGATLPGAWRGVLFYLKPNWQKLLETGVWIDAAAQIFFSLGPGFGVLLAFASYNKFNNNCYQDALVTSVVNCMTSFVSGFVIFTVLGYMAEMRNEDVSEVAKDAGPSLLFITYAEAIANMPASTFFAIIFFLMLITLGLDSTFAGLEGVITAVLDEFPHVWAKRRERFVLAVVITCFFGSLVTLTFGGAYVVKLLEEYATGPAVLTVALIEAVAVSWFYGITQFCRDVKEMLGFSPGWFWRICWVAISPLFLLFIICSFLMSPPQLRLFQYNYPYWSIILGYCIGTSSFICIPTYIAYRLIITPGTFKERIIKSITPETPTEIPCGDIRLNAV

With `CNC(C)Cc1ccc(SC)cc1` (stereo not drawn), the EC50 was 19.5 µM in the assay with HEK293 (read-out: pEC50 (converted)) and 1550 µM with SH-SY5Y (read-out: pEC50 (converted)). In [1], this compound registered an IC50 of 417 nM.

As to `CCC(Cc1ccc(SC)cc1)NC` (stereo not drawn), the values for the EC50 with HEK293 (read-out: pEC50 (converted)) and in the assay on SH-SY5Y (read-out: pEC50 (converted)) were 50.1 µM and 832 µM, respectively. The compound further came in with an IC50 in [1] of 437 nM.

On to `CON(C)C(C)Cc1ccc(SC)cc1` (stereo not drawn), for which the EC50 is 525 µM in the assay with HEK293 (read-out: pEC50 (converted)) and greater than 10000 µM in the assay with SH-SY5Y (read-out: pEC50 (converted)). Further, the half-maximal inhibitory concentration (IC50) in assay [1] was 25100 nM.

Regarding `CCC(Cc1ccc(SC)cc1)NO` (stereo not drawn), the EC50 with HEK293 (read-out: pEC50 (converted)) is 8.51 µM; with SH-SY5Y (read-out: pEC50 (converted)), 31.6 µM. In assay [1], this compound yielded an IC50 of 598 nM.

Consider `CC(N)Cc1ccc(SCc2ccccc2)cc1` (stereo not drawn), for which the EC50 in the assay with HEK293 (read-out: pEC50 (converted)) is 2.95 µM; in the assay on SH-SY5Y (read-out: EC50), 1 µM; with SH-SY5Y (read-out: pEC50 (converted)), 19.5 µM. Besides, the IC50 in assay [1] turned out to be 679 nM.

`CC(N)Cc1ccc(Cl)cc1` (stereo not drawn): the concentration for half-maximal inhibition (IC50) was 182 nM in assay [2], 207 nM in assay [3] and 424 nM in [4].

For `CCC(Cc1ccc(SC)cc1)NC(C)C` (stereo not drawn), the EC50 was 17.4 µM in the assay on HEK293 (read-out: pEC50 (converted)) and 339 µM in the assay on SH-SY5Y (read-out: pEC50 (converted)). Inhibition in assay [1] was half-maximal at 1940 nM (IC50).

As to `CSc1ccc(CC(C)N(C)C)cc1` (stereo not drawn), the EC50 with HEK293 (read-out: pEC50 (converted)) is 20 µM; in the assay with SH-SY5Y (read-out: pEC50 (converted)), 1860 µM. This compound also displayed an IC50 in assay [1] of 520 nM.

On to `CCSc1ccc(CC(C)N)cc1` (stereo not drawn), for which the EC50 was 15.1 µM in the assay with HEK293 (read-out: pEC50 (converted)), 1 µM in the assay with SH-SY5Y (read-out: EC50) and 64.6 µM in the assay with SH-SY5Y (read-out: pEC50 (converted)). In assay [1], this compound came in with a half-inhibitory concentration (IC50) of 1400 nM.

Consider `CCSc1ccc(CC(CC)NO)cc1` (stereo not drawn), for which the EC50 was 11.5 µM with HEK293 (read-out: pEC50 (converted)) and 1820 µM with SH-SY5Y (read-out: pEC50 (converted)). The compound also returned an IC50 in [1] of 1450 nM.

As to `CCCCCSc1ccc(C(N)CC)cc1` (stereo not drawn), the EC50 with HEK293 (read-out: pEC50 (converted)) was 2690 µM; with SH-SY5Y (read-out: pEC50 (converted)) it was greater than 10000 µM. Moreover, in assay [5], the Activity stood at 65%.

In the case of `CCC(Cc1ccc(SC)cc1)NCCOC` (stereo not drawn), the EC50 in the assay on HEK293 (read-out: pEC50 (converted)) was 16.2 µM; with SH-SY5Y (read-out: pEC50 (converted)), 3890 µM. For the same compound, 2820 nM corresponded to half-maximal inhibition in [1] (IC50).

For `CCSc1ccc(CC(C)NO)cc1` (stereo not drawn), the EC50 was 32.4 µM with HEK293 (read-out: pEC50 (converted)) and 708 µM in the assay on SH-SY5Y (read-out: pEC50 (converted)). The compound further came in with an IC50 in [1] of 625 nM.

As for `CCC(N)Cc1ccc(SC)cc1` (stereo not drawn), the EC50 with HEK293 (read-out: pEC50 (converted)) is 14.8 µM; with SH-SY5Y (read-out: pEC50 (converted)), 437 µM. This compound registered an IC50 in [1] of 611 nM.

Take `CC(N)Cc1ccc(S(C)(=O)=O)cc1` (stereo not drawn): the EC50 with HEK293 (read-out: pEC50 (converted)) and with SH-SY5Y (read-out: pEC50 (converted)) was greater than 10000 µM in each case. In addition, the Activity in [6] and in [7] was 100% each time.

For `CNC(C)Cc1ccc2c(c1)OCO2` (stereo not drawn) [MIDOMAFETAMINE], the IC50 in [8] amounted to 425 nM; in assay [3], 405 nM; in [4], 1440 nM; in [1], 1060 nM. Besides, the EC50 was 245 µM in the assay on HEK293 (read-out: pEC50 (converted)) and greater than 10000 µM in the assay on SH-SY5Y (read-out: pEC50 (converted)).

In the case of `CCSc1ccc(CC(CC)N(C)O)cc1` (stereo not drawn), the figures for the EC50 in the assay with HEK293 (read-out: pEC50 (converted)) and in the assay on SH-SY5Y (read-out: pEC50 (converted)) were 51.3 µM and 209 µM, respectively. Further, the IC50 in assay [1] came to 2000 nM.

With `C#CCNC(C)Cc1ccc(SC)cc1` (stereo not drawn), the EC50 in the assay on HEK293 (read-out: pEC50 (converted)) was 24.5 µM; with SH-SY5Y (read-out: pEC50 (converted)), 2340 µM. For the same compound, half-maximal inhibition in assay [1] (IC50) required 688 nM.

As to `CCSc1ccc(CC(CC)NC)cc1` (stereo not drawn), in the assay with HEK293 (read-out: EC50), the EC50 is greater than 100 µM. Moreover, the inhibition in assay [9] worked out at 26%.

As to `C#CCNC(CC)Cc1ccc(SC)cc1` (stereo not drawn), the EC50 with HEK293 (read-out: pEC50 (converted)) is 20.4 µM; with SH-SY5Y (read-out: pEC50 (converted)), 394 µM. In assay [1], this compound showed an IC50 of 399 nM.

With `CCSc1ccc(CC(C)NC)cc1` (stereo not drawn), the values for the EC50 in the assay on HEK293 (read-out: pEC50 (converted)) and in the assay with SH-SY5Y (read-out: pEC50 (converted)) were 7.59 µM and 282 µM, respectively. In assay [1], this compound registered an IC50 of 724 nM.
